Experimental data gathered from unrelated publications.
Target: Inhibitor of nuclear factor kappa-B kinase subunit epsilon (IKBKE, Homo sapiens, UniProt Q14164)
Residues used in one study (Q14164 1-716): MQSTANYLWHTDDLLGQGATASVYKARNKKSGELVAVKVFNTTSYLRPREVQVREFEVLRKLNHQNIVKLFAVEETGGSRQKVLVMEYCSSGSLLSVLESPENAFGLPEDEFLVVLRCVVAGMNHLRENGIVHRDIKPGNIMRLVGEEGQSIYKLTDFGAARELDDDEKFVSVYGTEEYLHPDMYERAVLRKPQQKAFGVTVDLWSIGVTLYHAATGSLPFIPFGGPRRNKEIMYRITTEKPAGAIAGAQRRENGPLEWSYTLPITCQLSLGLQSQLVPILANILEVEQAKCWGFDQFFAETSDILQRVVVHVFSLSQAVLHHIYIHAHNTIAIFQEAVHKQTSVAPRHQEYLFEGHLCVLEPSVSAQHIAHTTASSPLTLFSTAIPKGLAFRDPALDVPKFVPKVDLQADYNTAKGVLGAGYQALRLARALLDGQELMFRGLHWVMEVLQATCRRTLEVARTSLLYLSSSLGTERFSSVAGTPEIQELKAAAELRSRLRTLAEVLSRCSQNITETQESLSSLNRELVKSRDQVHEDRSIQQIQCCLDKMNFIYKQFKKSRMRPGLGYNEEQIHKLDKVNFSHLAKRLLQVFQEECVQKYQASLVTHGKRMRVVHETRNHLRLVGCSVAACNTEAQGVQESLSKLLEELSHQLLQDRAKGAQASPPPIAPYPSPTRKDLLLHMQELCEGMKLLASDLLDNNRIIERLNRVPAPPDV

Structure (SMILES)	test	conditions	quantity	value
Cc1ccc(NC(=O)c2ccnc(C(F)(F)F)c2)cc1-c1cc(OCCO)nc(N2CCOCC2)c1	binding	1 µM	remaining binding	94%
CC(C)S(=O)(=O)c1ccc2nccc(Nc3ccc4sc(C5CCCC5)nc4c3)c2c1	enzyme activity, inhibitor	1 µM	activity vs control	113%
CCCCC(=O)Nc1ccc(-c2ccc3ncn(CCC)c(=O)c3c2)cn1	binding, competition with immobilised ligand	0.5 µM	remaining binding	93%
C#Cc1cc(-c2cc(Nc3nc(N[C@@H](C)c4ccc(F)cn4)ncc3Cl)n[nH]2)ccc1C=O	enzyme activity, inhibitor	0.2 µM	inhibition	14.7%
C=CC(=O)N1CCC([C@@H]2CCNc3c(C(N)=O)c(-c4ccc(Oc5ccccc5)cc4)nn32)CC1	enzyme activity, inhibitor	1 µM	inhibition	1%
COc1ccc2[nH]c3c4[nH]c5ccc(OC)cc5c4c4c(c3c2c1)C(=O)NC4=O	binding	1 µM	remaining binding	48%
CO[C@@H]1[C@H](N(C)C(=O)c2ccccc2)C[C@H]2O[C@]1(C)n1c3ccccc3c3c4c(c5c6ccccc6n2c5c31)C(=O)NC4	enzyme activity, inhibitor	1 µM	inhibition	97%
Cc1cc(O)c(-c2ccc([C@@H](C)CN(C)C)cc2)c2c1[nH]c(=O)c1sccc12	enzyme activity, inhibitor	0.1 µM	inhibition	-7.74%
